Reference: ChEMBL document CHEMBL2010658, “Caspase-1 and -3 inhibiting drimane sesquiterpenoids from the extremophilic fungus Penicillium solitum” (J Nat Prod, 2012)
Activity calls are given as the source filed them. The rule behind the calls is not given here.

Key:
Caspase-1 (Homo sapiens) = target: T1, Caspase-1 (Homo sapiens) (UniProt P29466); experiment: (§1) Inhibition of caspase 1 by signal transduction fluorometric assay
T1 sequence (whole entry): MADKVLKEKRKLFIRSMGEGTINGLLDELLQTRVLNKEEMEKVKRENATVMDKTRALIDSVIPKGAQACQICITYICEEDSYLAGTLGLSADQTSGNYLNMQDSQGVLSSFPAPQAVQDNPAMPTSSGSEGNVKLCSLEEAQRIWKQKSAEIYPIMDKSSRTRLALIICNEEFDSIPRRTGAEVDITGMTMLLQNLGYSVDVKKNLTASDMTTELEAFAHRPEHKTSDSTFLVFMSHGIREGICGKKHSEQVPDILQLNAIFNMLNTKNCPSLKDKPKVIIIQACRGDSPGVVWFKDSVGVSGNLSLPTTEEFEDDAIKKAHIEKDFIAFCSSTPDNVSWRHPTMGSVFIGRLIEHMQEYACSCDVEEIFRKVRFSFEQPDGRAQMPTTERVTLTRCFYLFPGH
Outline: (§2)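 Fluorometric enzyme inhibition assays. Reference inhibitors were Ac-YVAD-CHO for caspase-1, Ac-DEVD-CHO for caspase-3, and NNGH for MMP-3.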

Caspase-3 (Homo sapiens) = target: T2, Caspase-3 (Homo sapiens) (UniProt P42574); experiment: (§3) Inhibition of caspase 3 by signal transduction fluorometric assay; outline: as §2
T2 sequence (whole entry): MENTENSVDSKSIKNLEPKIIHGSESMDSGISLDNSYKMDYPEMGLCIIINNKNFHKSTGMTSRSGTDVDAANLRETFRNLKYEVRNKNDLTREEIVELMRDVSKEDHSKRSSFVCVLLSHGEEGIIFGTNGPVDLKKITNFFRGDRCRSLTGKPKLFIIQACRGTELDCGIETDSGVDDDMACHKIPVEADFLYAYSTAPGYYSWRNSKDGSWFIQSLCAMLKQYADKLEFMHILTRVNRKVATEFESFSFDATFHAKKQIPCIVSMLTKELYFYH

[1] = target: Stromelysin-1 (Homo sapiens) (UniProt P08254); experiment: Inhibition of MMP3 by signal transduction fluorometric assay; outline: as §2
Caspase-1 = target: T3, Caspase-1 (Homo sapiens, UniProt P29466); experiment: as §1; outline: as §2
T3 sequence (P29466 whole entry): T1 sequence (whole entry)

THP-1 = experiment: Antiinflammatory activity in human THP1 cells assessed as inhibition of titanium dioxide nanowires/LPS-induced IL-1beta production at 1 to 100 uM after 24 hrs by ELISA; type: functional, cell-based
Outline: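 PMA-differentiated THP-1 cells (1 μg/mL PMA, 24 h beforehand), grown in RPMI with 10% FBS, 0.05 mM 2-mercaptoethanol and pyruvate. Cells were scraped, pelleted, and resuspended at 1.0 × 10⁶ cells/mL. They were exposed to compound at 1, 10 and 100 μM plus LPS (20 ng/mL) and TiO₂ nanowires (100 μg/mL) for 24 h at 37 °C. IL-1β was measured by ELISA and viability by MTS (490 nm).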

Caspase-3 = target: T4, Caspase-3 (Homo sapiens, UniProt P42574); experiment: as §3; outline: as §2
T4 sequence (P42574 whole entry): T2 sequence (whole entry)

Sequence of Stromelysin-1 (Homo sapiens) (P08254 100-477 limits assumed): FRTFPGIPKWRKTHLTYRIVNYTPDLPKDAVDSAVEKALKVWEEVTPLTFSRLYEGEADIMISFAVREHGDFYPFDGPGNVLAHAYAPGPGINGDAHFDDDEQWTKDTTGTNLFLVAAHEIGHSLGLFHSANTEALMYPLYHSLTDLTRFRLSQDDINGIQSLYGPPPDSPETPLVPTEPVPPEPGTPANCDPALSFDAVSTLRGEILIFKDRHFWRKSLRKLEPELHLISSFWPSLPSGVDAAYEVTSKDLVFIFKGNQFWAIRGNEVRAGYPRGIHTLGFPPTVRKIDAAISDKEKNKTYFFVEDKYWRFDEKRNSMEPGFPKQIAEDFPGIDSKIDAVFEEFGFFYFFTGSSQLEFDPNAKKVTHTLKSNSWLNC

Row | inhibition (Caspase-1 (Homo sapiens)) | inhibition (Caspase-3 (Homo sapiens)) | inhibition [1] | IC50 (Caspase-1) [µM] | IC50 (Caspase-3) [µM] | IC25 (Caspase-3 (Homo sapiens)) [µM] | SMILES | inhibition (THP-1)
1 | inactive | inactive | inactive | – | – | – | CCCCCCCCCC[C@H](C(=O)OC)[C@]1(C(=O)OC)CCC(=O)O1 | –
2 | inactive | inactive | inactive | – | – | – | CCCCCCCCCC[C@H](C(=O)OC)[C@@](O)(CCC(=O)OC)C(=O)OC | –
3 | inactive | inactive | inactive | – | – | – | C=CCCCCCCCC[C@H](C(=O)OC)[C@@](O)(CCC(=O)OC)C(=O)OC | –
4 | – | – | – | 100 | 200 | 15 | CC(=O)N[C@H](C(=O)O[C@H]1CCC(C)(C)[C@@H]2CC=C3C(=O)OC[C@@H]3[C@@]12C)C(C)C (relative stereo) | Active
5 | – | – | – | 90 | 50 | 10 | CC(=O)N[C@H](C(=O)O[C@H]1CCC(C)(C)[C@@H]2CC=C3C(=O)OC[C@]3(O)[C@@]12C)C(C)C (relative stereo) | Active
